Only some compounds are listed: those with a hit (about 1.9% of all), similar ones and a draw of the others.
CTSL1 counter: counter-screen for PFM18AAP inhibitors: inhibitors of F. hepatica cathepsin L1 | recombinant F. hepatica cathepsin L1, Z-Leu-Arg-MCA fluorescence | inhibition, % at 5.96 µM | actives 0.49% (n = 300,000) | AID 1906;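 active = inhibition above the mean of all tested compounds plus 3 SD, set per screening campaign, cut at about 17% in these data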
pCIP destab: p/CIP protein destabilization; Q05BA5; F442A p/CIP-EGFP cells, EGFP fluorescence, 16 h; decrease of EGFP signal, % at 10 µM; actives 0.01% (n = 290,000);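 active = EGFP signal decrease of at least 30% at 10 µM or well 3 SD below plate mean, unless failing retest; inactive = the rest, including hits failing retest or dose response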
T cell HTS: modulates CD8 T cell binding to vesicles; 2C CD8+ T cell-vesicle binding, flow cytometry; active compounds read low; response (vesicle binding), % at 7 µM; actives 0.068% (n = 330,000);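 active = response, share of CD8 T cells binding vesicles, and their 90th percentile fluorescence all below set limits, cut at about 80% in these data, passing the limit was not always enough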;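 also: values below 100% mean blocked vesicle binding to the CD8+ T cells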
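Assay system – 2C mouse CD8+ T cells · Also added – QL9-loaded Drosophila micro-vesicles · Timing – Cell–vesicle co-incubation 1.5 h at 37 °C, staining 20 min on ice · Signal – flow cytometry of vesicle-bound cells · Measure – percent CD8+ FL2 mean versus row control · Controls – Peptide-free naked vesicles (low) and QL9 vesicles with 0.7% DMSO vehicle (high)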
IMP-1 inh-1: inhibitors of Pseudomonas aeruginosa IMP-1 metallo-beta-lactamase. inhibition, % at 5.6 µM. AID 1556. purified IMP-1, nitrocefin hydrolysis, epi-absorbance fluorescence. actives 0.45% (n = 290,000);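 active = inhibition above the mean plus 3 SD of all compounds in the same screening run, cut at about 4.5% in these data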
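System: purified recombinant IMP-1 beta-lactamase. Medium: Zinc- and detergent-supplemented HEPES buffer, pH 7.1. Compound: one 5.6 µM dose […]. Schedule: 15 min preincubation plus 25 min reaction at 25 °C. Technique: Epi-absorbance fluorescence, 480 nm excitation, 530 nm emission.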
UBC9 SUMO inh: blocks human SUMOylation mediated by UBC9. HTRF SUMOylation assay, SAE1/SAE2 + UBC9, in vitro. inhibition, % at 35 µM. AID 2006. actives 0.36% (n = 290,000); in the data active = inhibition above about 50%, passing the limit was not always enough
VIM-2 inhibitor: blocks Pseudomonas aeruginosa VIM-2 metallo-beta-lactamase; purified VIM-2, nitrocefin hydrolysis, epi-absorbance fluorescence; inhibition, % at 5.6 µM; actives 0.89% (n = 290,000); AID 1527;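 active = inhibition above the mean of all tested compounds plus 3 SD, cutoff set per screening run, cut at about 7.5% in these data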;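 also: red hydrolysis product quenches plate fluorescence so inhibitors raise well fluorescence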
IMP-1 inh-2: blocks IMP-1 metallo-beta-lactamase in VIM-2 selectivity screen. 1,300 tested, under 10 active. AID 1856. purified IMP-1, nitrocefin hydrolysis, epi-absorbance fluorescence. inhibition, % at 5.6 µM. shares compounds with VIM-2 inhibitor; call rule not given here
VIM-2 FRET inh: counter-screen for VIM-2 inhibitors: epi-absorbance artifacts via FRET; purified VIM-2, CCF2 FRET substrate hydrolysis; shares compounds with VIM-2 inhibitor; actives 23% (n = 1,300); inhibition, % at 5.6 µM;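 active = inhibition above the mean of all tested compounds plus 3 SD, cut at about 19% in these data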
TEM-1 counter: selectivity counter-screen for VIM-2 inhibitors: E. coli TEM-1 inhibitors; shares compounds with VIM-2 inhibitor; Purified TEM-1, nitrocefin hydrolysis, epi-absorbance fluorescence; inhibition, % at 5.6 µM; actives 3% (n = 1,300); AID 1866;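 active = inhibition above that campaign's mean inhibition plus 3 SD, cut at about 0.46% in these data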
VIM-2 confirm 2: confirmation of P. aeruginosa VIM-2 metallo-beta-lactamase inhibitors. purified VIM-2, nitrocefin hydrolysis, epi-absorbance. AID 2187. actives 96% (n = 1,300). inhibition, % at 5.6 µM. shares compounds with VIM-2 inhibitor;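 active = inhibition of the VIM-2 beta-lactamase enzyme above about 11% from the earlier first-round screen, limit read from the data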
Of the large screens only hits and unclear results are named; the others gave an inactive call (follow-up assays come after a bar, where shown).

CN1CCN(c2ccc(NC(=O)c3ccc(-c4ccc(Cl)cc4)o3)cc2)CC1	VIM-2 inhibitor 28.3 | IMP-1 inh-2 inactive | VIM-2 FRET inh inactive | TEM-1 counter inactive | VIM-2 confirm 2 41.8
CCOC(=O)/C(N=Nc1sc(C(=O)OCC)c(C)c1C(=O)OCC)=C(\C)O	none
Cc1cc(=O)n2c3ccccc3n(CC(O)CN3CCN(Cc4ccccc4)CC3)c2c1C#N (stereo not given)	VIM-2 inhibitor 14.4 | IMP-1 inh-2 inactive | VIM-2 FRET inh inactive | TEM-1 counter inactive | VIM-2 confirm 2 32.8
COc1ccc(-n2nc3c(c2NC(=O)C(C)Cl)CSC3)cc1 (stereo not given)	none
S=c1[nH]nc(-c2ccc3ccccc3n2)n1-c1ccc2c(c1)OCCO2	VIM-2 inhibitor 19.6 | IMP-1 inh-2 inactive | VIM-2 FRET inh 37.7 | TEM-1 counter inactive | VIM-2 confirm 2 21.6
COCCNc1nc(-c2cc(-c3ccc(Cl)cc3)on2)cc(C(C)C)n1	none (no result: IMP-1 inh-1, VIM-2 inhibitor)
CC1=C(C(=O)O)N2C(=O)C(NC(=O)c3nn(C)cc3[N+](=O)[O-])C2SC1 (stereo not given)	VIM-2 inhibitor 15 | IMP-1 inh-2 inactive | VIM-2 FRET inh 33 | TEM-1 counter inactive | VIM-2 confirm 2 21
O=C1C(=Cc2ccco2)C(=O)c2ccccc21	VIM-2 inhibitor 31 | IMP-1 inh-2 inactive | VIM-2 FRET inh inactive | TEM-1 counter inactive | VIM-2 confirm 2 inactive
CCOc1ccccc1CNc1ccc(N2CCOCC2)c(C(=O)O)c1	none
Cc1onc(-c2ccccc2Cl)c1C(=O)Nc1cccc(S(=O)(=O)NC2=NCCC2)c1	none (no result: pCIP destab, IMP-1 inh-1, UBC9 SUMO inh, VIM-2 inhibitor)
CCCCNC(=O)c1cc2c(=O)n3cccc(C)c3nc2s1	VIM-2 inhibitor 21.0 | IMP-1 inh-2 inactive | VIM-2 FRET inh inactive | TEM-1 counter inactive | VIM-2 confirm 2 24.9
Cc1cc(=O)n2c3ccccc3n(CC(O)CN3CCN(CCO)CC3)c2c1C#N (stereo not given)	VIM-2 inhibitor 22.2 | IMP-1 inh-2 inactive | VIM-2 FRET inh inactive | TEM-1 counter inactive | VIM-2 confirm 2 37.6
CN1CCN(c2ccc(C(=O)c3ccc(F)cc3)cc2)CC1	VIM-2 inhibitor 24 | IMP-1 inh-2 inactive | VIM-2 FRET inh inactive | TEM-1 counter inactive | VIM-2 confirm 2 40
COc1cc(/C=C/C(=O)O)ccc1OS(=O)(=O)c1c(C)cc(C)cc1C	none (no result: CTSL1 counter, pCIP destab, IMP-1 inh-1, UBC9 SUMO inh, VIM-2 inhibitor)
S=c1[nH]nc(-c2ccc3ccccc3n2)n1-c1ccccc1	none
COc1cc(NC(=S)N2CCc3ccccc3C2)cc(OC)c1	none
CN1CCN(c2ccc(NC(=O)c3ccc(-c4cccc([N+](=O)[O-])c4)o3)cc2)CC1	VIM-2 inhibitor 42.3 | IMP-1 inh-2 inactive | VIM-2 FRET inh inactive | TEM-1 counter inactive | VIM-2 confirm 2 64.0
CCN(c1ccccc1)S(=O)(=O)c1ccc(C(=O)Nc2ccccn2)cc1	none (no result: pCIP destab, IMP-1 inh-1, UBC9 SUMO inh, VIM-2 inhibitor)
Cc1c(OCC(=O)N(C)c2ccccc2)ccc2c3c(c(=O)oc12)CCC3	VIM-2 inhibitor 20.5 | IMP-1 inh-2 inactive | VIM-2 FRET inh inactive | TEM-1 counter inactive | VIM-2 confirm 2 29.1
CCN(CC)CCSc1nnc2c3ccccc3n(Cc3ccccc3)c2n1	VIM-2 inhibitor 31.1 | IMP-1 inh-2 inactive | VIM-2 FRET inh inactive | TEM-1 counter inactive | VIM-2 confirm 2 48.6
O=C(NC1CCCN(Cc2ccc(Cl)cc2)C1)C1CCC1 (stereo not given)	none
CN1CCN(c2cc(N3CCN(C(=O)c4ccco4)CC3)c3c4c(onc24)-c2ccccc2C3=O)CC1	VIM-2 inhibitor 16.8 | IMP-1 inh-2 inactive | VIM-2 FRET inh inactive | TEM-1 counter inactive | VIM-2 confirm 2 24.0
CCCOc1ccc(CCC(=O)N/N=C/c2ccncc2)cc1	none
COC(=O)c1ccc(NC(=O)c2cccc(C)c2[N+](=O)[O-])cc1	none
CCCc1cc(=O)oc2c3c(cc(OCC(=O)N[C@@H](CSC)C(=O)O)c12)OC(C)(C)CC3	VIM-2 inhibitor 37.0 (no result: CTSL1 counter) | IMP-1 inh-2 inactive | VIM-2 FRET inh 67.8 | TEM-1 counter inactive | VIM-2 confirm 2 43.9
CCOc1ccc(C(=O)Nc2ccc(N3CCN(C)CC3)cc2)cc1[N+](=O)[O-]	VIM-2 inhibitor 30.1 | IMP-1 inh-2 inactive | VIM-2 FRET inh inactive | TEM-1 counter inactive | VIM-2 confirm 2 58.3
N#CCOC(=O)[C@H](Cc1ccccc1)N1C(=O)c2ccccc2C1=O	none
CC(C)(C)c1ccc(-c2n[nH]c(=S)n2CCCN2CCOCC2)cc1	VIM-2 inhibitor 13.3 | IMP-1 inh-2 inactive | VIM-2 FRET inh 33.3 | TEM-1 counter inactive | VIM-2 confirm 2 21.7
Cc1[nH][nH]c(=O)c1[C@@H](c1ccccc1[N+](=O)[O-])C(C#N)C#N	none
COc1ccc(S(=O)(=O)Cc2ccc(C(=O)NCc3ccccc3OC)o2)cc1	none
C=CCn1c(C2CC2)n[nH]c1=S	VIM-2 inhibitor 15.2 | IMP-1 inh-2 inactive | VIM-2 FRET inh 36.5 | TEM-1 counter inactive | VIM-2 confirm 2 23.1
CS(=O)(=O)N1CCN(c2ccc(NC(=O)COc3ccccc3[N+](=O)[O-])cc2)CC1	none
CN1CCN(CC(=O)Nc2c(C(=O)C3CC3)oc3ccccc23)CC1	VIM-2 inhibitor 21 | IMP-1 inh-2 inactive | VIM-2 FRET inh inactive | TEM-1 counter inactive | VIM-2 confirm 2 36
Cc1nc2ccccc2c2oc(C(=O)N3CCN(C4CCCCC4)CC3)cc12	VIM-2 inhibitor 19.4 | IMP-1 inh-2 inactive | VIM-2 FRET inh inactive | TEM-1 counter inactive | VIM-2 confirm 2 37.6
CN(CC(=O)Nc1ccccc1Br)C(=O)COc1cccc2c1OC(C)(C)C2	none (no result: pCIP destab, IMP-1 inh-1, UBC9 SUMO inh, VIM-2 inhibitor)
O=C(O)CCc1nn2cc(-c3ccccc3)nc2[nH]c1=O	none
CN1CCN(c2ccc(NC(=O)N3CCc4ccccc43)cc2)CC1	VIM-2 inhibitor 28.0 | IMP-1 inh-2 inactive | VIM-2 FRET inh inactive | TEM-1 counter inactive | VIM-2 confirm 2 39.9
Cc1cccc(C)c1NC(=O)CSc1nnc(C)n1CC1CCCO1 (stereo not given)	none
CN1CCN(c2ccc(NC(=O)c3sc4ccccc4c3Cl)cc2)CC1	VIM-2 inhibitor 21.9 | IMP-1 inh-2 inactive | VIM-2 FRET inh inactive | TEM-1 counter inactive | VIM-2 confirm 2 51.3
